# Source: PubChem
# Rev-RRE block: HIV Rev-RRE protein-RNA interaction inhibition. P05866. inhibition, % at 8 µM. Rev peptide-RRE RNA binding, FRET. 0.79% of 97,000 active;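 active = inhibition above the screen-wide mean plus 3 SD, cut at about 35% in these data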;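 note: 0% = median DMSO wells and 100% = median Neomycin B control wells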
# Target sequence (P05866 whole entry, looked up): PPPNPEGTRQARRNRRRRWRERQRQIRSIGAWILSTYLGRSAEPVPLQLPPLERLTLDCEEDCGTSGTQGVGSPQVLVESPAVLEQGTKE
#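 Test system: Cy5-tagged RRE RNA duplex with fluorescein-tagged Rev peptide | Read-out: % inhibition of FRET ratio versus controls | Probe or stimulus: Labelled Rev peptide | Incubation: 5 min RNA-compound premix plus 15 min binding step, 25 °C | Technique: FRET fluorescence readout | Benchmarks: DMSO low control, neomycin B high control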
# PostGolgi ctrl: inhibits growth of the yeast control strain; efflux-deficient yeast background strain, growth absorbance A615, 16 h; inhibition, % at 10 µM; 5% of 98,000 active
# PostGolgi yeast: growth inhibition of a yeast mutant, post-Golgi transport screen | post-Golgi transport phenotypic cell assay | inhibition, % at 10 µM | 0.9% of 98,000 active | AID 739;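 note: yeast cells grown in 1536-well plates; yeast grown about 18 h at 30C before absorbance read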
# EphB4 antag: antagonists of human EphB4-ephrin-B2 interaction; P54760; EphB4 LBD / TNYL-RAW-Alexa532 peptide, fluorescence polarization; inhibition, % at 7 µM; 0.15% of 97,000 active; AID 720;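 active = inhibition above the screen-wide mean inhibition plus 3 SD, cut at about 15% in these data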;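 note: 0% = DMSO wells and 100% = excess unlabeled TNYL-RAW peptide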
# PLK1 PBD inh: Plk1 (human) PBD binding inhibition. Plk1 PBD phosphopeptide binding, fluorescence polarization. inhibition, %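 (tested at about 20 µM)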. 0.13% of 97,000 active; in the data active = inhibition above about 34%, passing the limit was not always enough
# PLK1 kinase inh: blocks human PLK1 kinase activity | recombinant PLK1 kinase, TR-FRET peptide phosphorylation | inhibition, % at 10 µM | 0.53% of 97,000 active;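 active = inhibition of 50% or more in the single-concentration screen; inactive = inhibition below 50%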;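 note: 0% = DMSO max control and 100% = H-89 dihydrochloride min control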
# Starred values were filed as active, the others as inactive; / = not tested or not shown; [ ] = another dose, or the depositor's remark. Shown are actives, neighbours in structure and some others; about 6.4% of the full set was active somewhere. Cut-off read from the data, not from the text of the source, unless noted: active = inhibition above about 30%; inactive = the rest.
SMILES,Rev-RRE block,PostGolgi ctrl,PostGolgi yeast,EphB4 antag,PLK1 PBD inh,PLK1 kinase inh
CC([NH2+][O-])C(C)(C)NO (centres undefined),-1,1,1,-2,-6,-12
Cc1ccc(-c2cc(C(=O)Nc3cc(C)on3)c3ccccc3n2)c(C)c1,3,37*,0,0,-15,-5
CCn1c(Cn2nnc(-c3ccccc3)n2)nnc1SCc1ccc(Cl)c(Cl)c1,1,46*,2,7,3,3
CCN(CC)C(=O)Nc1cnc2ccccc2c1,4,33*,3,6,9,-8
COc1cccc(-c2nc(CS(=O)CC(=O)NC3CCCC3)c(C)o2)c1 (centres undefined),1,-1,9,0,15,66*
O=C(Nc1ccccc1)c1ccc(S(=O)(=O)N2CCCCC2)cc1,-3,5,-4,-9,19,-2
OC(CNCC1CCCO1)Cn1c2ccc(Cl)cc2c2cc(Cl)ccc21 (centres undefined),4,103*,90*,-3,5,2
COc1ccc(-c2csc(Nc3ncccc3C)n2)cc1OC,-1,-2,0,-1,17,0
CC1=[N+]([O-])C(C)(C)CC(C)(C)c2ccccc21,3,30*,5,-3,12,-8
O=C(CC1Nc2ccccc2NC1=O)Nc1cc(Cl)cc(Cl)c1 (centres undefined),0,67*,12,5,-10,1
CCN(CC)C(=O)COC(=O)c1cc(-c2ccc(OC)cc2)nc2ccccc12,13,40*,1,4,-31,-4
Cc1cc(C)c(C#N)c(SCS(=O)Cc2ccccc2)n1 (centres undefined),-3,-1,-2,5,3,-3
Cc1cc(Br)cc(C)c1OCCCCN(C)C,-9,3,-8,-6,1,-10
C=CCSc1nnc(NC(=O)c2nc(SCC)ncc2Cl)s1,-2,33*,7,3,5,-7
CCOc1ccc(C2C=C(c3ccc(C)cc3)Nc3ncnn32)cc1 (centres undefined),30,38*,6,-8,-14,-7
COc1ccc(NC(=O)c2cccs2)cc1NC(=O)c1ccco1,-1,2,-2,-1,-10,-5
CS(=O)(=O)c1ccccc1-c1nc(-c2ccc(C(F)(F)F)cc2)no1,10,31*,-12,-1,-1,-1
O=C(Nc1ccccc1N1CCCC1)c1ccco1,2,19,11,-7,-7,-9
Cn1cccc1/C=N/n1c(-c2ccc(C(C)(C)C)cc2)n[nH]c1=S,-6,37*,19,-3,-13,-10
O=C(OCc1cnc(Cl)s1)c1ccccc1Cl,0,10,-4,4,-26,-2
CS(=O)(=O)N(CC(=O)NCc1ccncc1)c1cc(Cl)cc(Cl)c1,3,-8,-17,-1,2,4
O=C(Nc1ccc(CN2CCOCC2)cc1)c1ccc(-c2ccc(Br)cc2)o1,1,60*,0,4,-14,3
N=c1c(C(=O)NCc2ccc(F)cc2)cc2c(=O)n3ccccc3nc2n1Cc1cccnc1,37*,-5,-2,-9,4,-2
O=C(Nc1ccccc1)c1ccc(-c2ccc(Br)cc2)o1,21,/,/,3,-11,-8
COc1ccc(OC)c(C(=O)COC(=O)c2ccccc2O)c1,11,10,-1,-6,-5,-5
SMILES,Rev-RRE block,PostGolgi ctrl,PostGolgi yeast,EphB4 antag,PLK1 PBD inh,PLK1 kinase inh
Cc1cc(C)c2c(=O)n(CC(=O)N3CCC(Cc4ccccc4)CC3)sc2n1,/,45*,-1,/,/,/
CCOC(=O)c1sc(Nc2ccc(C)cc2C)nc1C,8,52*,4,3,-6,-3
O=C(Oc1c(Cl)cc(Cl)c2cccnc12)N1CCCCC1,7,43*,-1,-6,-22,-2
O=C(c1ccc(Br)cc1)N1CCN(S(=O)(=O)c2ccccc2)CC1,8,35*,-3,-1,-19,-16
Cc1cc(NCCCn2ccnc2)n2nc(C)c(-c3ccccc3)c2n1,4,12,3,3,-4,-8
CC1(C)Cc2c(C#N)c(N3CCN(C(=O)c4ccccc4)CC3)nc(-c3ccco3)c2CS1,16,35*,14,4,3,-7
CCCCCCc1cc2cc(-c3nnc(-c4cc(OC)c(OC)c(OC)c4)o3)c(=O)oc2cc1O,135*[fluorescence artefact?],/,/,-2,-149,-11
Cn1cnc2c1c(=O)n(Cc1ccccc1)c(=O)n2C,/,-7,-7,/,-11,-11
CC1=NN2C(=N)/C(=C\c3ccc(SCc4ccccc4)o3)C(=O)N=C2S1,21,5,-2,1,13,-11
COc1ccc(C(=O)NC(C)c2nnc(SCC(=O)Nc3nc(C)cs3)n2C)cc1 (centres undefined),5,-6,-2,2,17,-4
Cc1cc(Cl)cc(Cl)c1OCCOc1cccc2cccnc12,10,32*,-10,-8,11,-6
Cn1c(CSCc2ccccc2)nnc1SCC(=O)Nc1nccs1,-1,/,/,-6,-2,56*
Cc1ccc(NC(=O)Nc2nc(-c3ccc(C)s3)cs2)cc1,15,1,-6,7,3,-8
Cc1csc(NC(=O)C2CCN(C(=O)CSc3nnc(C)n3Cc3ccccc3)CC2)n1,1,5,12,-6,29,-6
N#C/C(=C\c1ccc(N2CCCC2)c([N+](=O)[O-])c1)c1nc2ccccc2[nH]1,37*,7,1,-7,15,-20
CC(=O)c1ccc(OCC(O)CN2CCN(c3ccccn3)CC2)cc1 (centres undefined),4,7,0,1,4,69*
CCOC(=O)c1ccc(N2C(=O)C3CC=CCC3C2=O)cc1 (centres undefined),-2,-5,-6,-4,16,-2
CCOCCCNC(=O)C1CCN(C(=O)N(C)C)CC1,/,-3,43*,/,/,/
Cc1ccc(S(=O)(=O)N(CCC#N)CCN2CCCC2)cc1,6,30*,6,-7,13,-7
NC(=O)C1(N2CCCCC2)CCN(c2nc(-c3ccc(Br)cc3)cs2)CC1,-8,60*,6,2,11,-10
O=C(/C=C/c1ccccc1)CC(O)(c1ccccc1)C(F)(F)C(F)F (centres undefined),22,66*,8,2,20,-6
O=C1CCCc2ccccc2N1Cc1ccc(Cl)cc1,8,22,7,-1,-27,-6
COc1ccc(NC(=O)C2CC(=O)OC23CCOC(C)(C)C3)cc1 (centres undefined),8,-4,0,-12,3,-8
Cc1cc(OCC(=O)Nc2ccncc2)ccc1Br,-1,23,13,5,-11,6
COc1ccc(C(=O)NCCc2c[nH]c3ccccc23)cc1S(=O)(=O)N1CCOCC1,3,9,4,3,15,-7
O=C(c1c(F)c(F)c(F)c(F)c1F)N1CCN(c2cccc(C(F)(F)F)c2)CC1,13,17,9,3,4,3
